According to ChEMBL document CHEMBL5131571, “Design, Synthesis, and Evaluation of Lung-Retentive Prodrugs for Extending the Lung Tissue Retention of Inhaled Drugs” (J Med Chem, 2022):

How the values were obtained:
[1] = Drug metabolism in rat lung homogenate assessed as piperidin-4-yl-2-hydroxy-2,2-diphenylacetate formation at 1500 ng/ml by MS/MS analysis; assay type: ADME, tissue-based; settings: tissue homogenate
Procedure, shortened: (§1)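 Wistar Han rat lung homogenized, then diluted 1 in 4 by mass with water (pH 6.8). Incubated at nominal 1500 ng/mL, 37 °C. Breakdown followed over 1500 min by MS/MS against authenticated samples of prodrug, intermediate and parent.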

[2] = Drug metabolism in rat lung homogenate assessed as 1-(((S)-2-Amino-3,3-dimethylbutanoyl)oxy)ethyl-4-(2-hydroxy-2,2-diphenylacetoxy)piperidine-1-carboxylate Hydrochloride intermediate formation at 1500 ng/ml by MS/MS analysis; assay type: ADME, tissue-based; settings: tissue homogenate; procedure, shortened: as §1
[3] = Stability of compound in PBS at pH 6.5 assessed as half life by LC-MS analysis; assay type: physicochemical
Procedure, shortened: (§2)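 1000 ng/mL final (from 200 μg/mL D6-DMSO stock) in prewarmed matrix at 37 °C with continuous shaking, triplicate. Matrices: pH 6.5 or 7.4 phosphate buffer, 1 in 4 water-diluted Wistar Han lung homogenate (pH 6.8), or fresh rat blood. Timed aliquots quenched in MeCN with labetalol/reserpine internal standards. Half-life by MS, mean ± SD.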

[4] = Stability in Crl Wistar Han rat lung homogenate at pH 6.8 assessed as half life by mass spectroscopic analysis; assay type: ADME, tissue-based; procedure, shortened: as §2
[5] = Stability of compound in PBS at pH 7.4 assessed as half life by LC-MS analysis; assay type: physicochemical; procedure, shortened: as §2
[6] = Stability in Crl Wistar Han rat blood at pH 7.2 assessed as half life by mass spectroscopic analysis; assay type: ADME, tissue-based; procedure, shortened: as §2
[7] = Plasma concentration in Crl Sprague-Dawley rat at 0.2 mg/kg, IT measured at 0.25 hrs by LC-MS/MS analysis; assay type: ADME, organism-based
Procedure, shortened: (§3)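 Male Sprague Dawley rats, n = 3 per time point, given a single intratracheal dose of 0.2 mg/kg at 1 mL/kg in 5% ethanol in pH 6.5 PBS. Serial blood into EDTA, centrifuged for plasma. At 24 h, lungs taken after CO2 euthanasia, rinsed, blotted, weighed, snap-frozen and homogenized. Methanol/acetonitrile protein precipitation with imipramine internal standard. Quantified by LC–MS/MS.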

[8] = Plasma concentration in Crl Sprague-Dawley rat at 0.2 mg/kg, IT measured at 2 hrs by LC-MS/MS analysis; assay type: ADME, organism-based; procedure, shortened: as §3
[9] = Protein binding to Crl Wistar Han rat lung homogenate assessed as free fraction by mass spectroscopic analysis; assay type: ADME, tissue-based
Procedure, shortened: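 Rapid equilibrium dialysis of spiked 1 in 4 Wistar Han rat lung homogenate (1000 ng/mL) against pH 6.5 PBS, 4 h, 37 °C, orbital shaking. Recovery and time-0/240 matrix controls included. Samples matrix-matched 1:1, MeCN precipitation with labetalol/reserpine internal standards, MS quantification. Triplicate, mean ± SD.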

[10] = Drug concentration in lung of Crl Sprague-Dawley rat at 0.2 mg/kg, IT measured at 24 hrs by LC-MS/MS analysis; assay type: ADME, organism-based; settings: read-out: Ct; procedure, shortened: as §3
[11] = Drug metabolism in rat lung homogenate assessed as 1-(((R)-2-amino-3,3-dimethylbutanoyl)oxy)ethyl 4-(2-hydroxy-2,2-diphenylacetoxy)piperidine-1-carboxylate intermediate formation at 1500 ng/ml by MS/MS analysis; assay type: ADME, tissue-based; settings: tissue homogenate; procedure, shortened: as §1
[12] = Plasma concentration in Crl Sprague-Dawley rat at 0.2 mg/kg, IT measured at 1 hr by LC-MS/MS analysis; assay type: ADME, organism-based; procedure, shortened: as §3
[13] = Plasma concentration in Crl Sprague-Dawley rat at 0.2 mg/kg, IT measured at 0.5 hrs by LC-MS/MS analysis; assay type: ADME, organism-based; procedure, shortened: as §3
[14] = Plasma concentration in Crl Sprague-Dawley rat at 0.2 mg/kg, IT measured at 3 to 24 hrs by LC-MS/MS analysis; assay type: ADME, organism-based; settings: in vivo, other, time 3-24 hrs; procedure, shortened: as §3

For `CC(OC(=O)[C@@H](NC(=O)[C@@H](N)CCCCN)C(C)(C)C)OC(=O)N1CCC(OC(=O)C(O)(c2ccccc2)c2ccccc2)CC1.Cl.Cl` (stereo not given in full), the Drug metabolism [1] was “Metabolite_Detected” and the Drug metabolism [2] was “Metabolite_Detected”.

For `CC(OC(=O)C[C@@H](N)CCCCN)OC(=O)N1CCC(OC(=O)C(O)(c2ccccc2)c2ccccc2)CC1.Cl.Cl` (stereo not given in full), the half-life [3] was 29.1 h, the half-life [4] was 3.1 h and the half-life [5] was 5.9 h. The half-life [6] was 0.3 h.

Molecule `CC(OC(=O)[C@H](NC(=O)[C@@H](N)CCCCN)C(C)(C)C)OC(=O)N1CCC(OC(=O)C(O)(c2ccccc2)c2ccccc2)CC1.Cl.Cl` (stereo not given in full) has a concentration at 0.25 h [7] of 2.03 ng/mL, a concentration at 2 h [8] of 1.25 ng/mL and a fraction unbound [9] of 0.005. The concentration at 24 h [10] was 20000 ng/mL, the Drug metabolism [11] was “Metabolite_Notdetected” and the concentration at 1 h [12] was 2.1 ng/mL. For the same molecule, the Drug metabolism [1] was “Metabolite_Detected”, the concentration at 0.5 h [13] was 1.63 ng/mL and the Cp [14] was 1 ng/mL.
